Columns and labels:
[1] = target: T1, Cathepsin B-like cysteine protease (Trypanosoma brucei, UniProt Q6R7Z5); assay: Inhibition of Trypanosoma brucei cathepsin B-like cysteine protease
T1 sequence (Q6R7Z5 whole entry): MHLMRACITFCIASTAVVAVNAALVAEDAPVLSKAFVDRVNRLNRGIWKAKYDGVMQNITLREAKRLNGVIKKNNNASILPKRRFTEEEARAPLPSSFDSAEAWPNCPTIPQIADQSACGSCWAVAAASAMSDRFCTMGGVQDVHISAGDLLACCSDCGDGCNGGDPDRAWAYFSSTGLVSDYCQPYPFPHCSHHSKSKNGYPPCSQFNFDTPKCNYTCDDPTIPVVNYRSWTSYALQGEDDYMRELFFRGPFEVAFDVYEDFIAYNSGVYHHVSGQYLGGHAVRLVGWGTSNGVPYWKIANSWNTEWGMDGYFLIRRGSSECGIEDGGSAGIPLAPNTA
Method in brief: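 Recombinant TbcatB zymogen expressed in Pichia pastoris, purified by HIC and anion exchange, titrated with CA074; 35 nM final. Inhibitor preincubated 20 min at room temperature, then Z-Phe-Arg-AMC (10 µM final). Initial rate from fluorescence (ex 350/em 460 nm) over 10 min. Triplicate. Sigmoidal IC50 fit.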

Trypanosoma brucei = assay: Antitrypanosomal activity against Trypanosoma brucei; assay type: functional, organism-based
Method in brief: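 Culture-adapted bloodstream T. brucei grown in HMI-9 with pen/strep, 10% heat-inactivated FBS and 10% Serum Plus at 37 °C, 5% CO2, diluted to 1 × 10^4 cells/mL. Inhibitor added from DMSO, 48 h at 37 °C, then 1 h room-temperature equilibration. Cell Titer Glo luminescence read after 8 min. Quadruplicate. IC50 by curve fitting. Values shift up to 10-fold with FBS lot.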

Procathepsin L = Procathepsin L (Homo sapiens, UniProt P07711); assay: Inhibition of human liver cathepsin L
Method in brief: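 Inhibitor preincubated 20 min at room temperature before Z-Phe-Arg-AMC (10 µM final). Initial rate from fluorescence (ex 350/em 460 nm) over 10 min. Quadruplicate. Sigmoidal IC50 fit.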

Cathepsin B = Cathepsin B (Homo sapiens, UniProt P07858); assay: Inhibition of human liver cathepsin B
Method in brief: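 Human liver enzyme at 0.56 ng/mL final in sodium acetate pH 5.5 buffer with 4 mM DTT, 0.01% Triton X-100, 0.5 mM EDTA. 20 min room-temperature preincubation with inhibitor, then Z-Arg-Arg-AMC (10 µM final). Quadruplicate. Sigmoidal IC50 fit.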

Chain of Procathepsin L (P07711 whole entry): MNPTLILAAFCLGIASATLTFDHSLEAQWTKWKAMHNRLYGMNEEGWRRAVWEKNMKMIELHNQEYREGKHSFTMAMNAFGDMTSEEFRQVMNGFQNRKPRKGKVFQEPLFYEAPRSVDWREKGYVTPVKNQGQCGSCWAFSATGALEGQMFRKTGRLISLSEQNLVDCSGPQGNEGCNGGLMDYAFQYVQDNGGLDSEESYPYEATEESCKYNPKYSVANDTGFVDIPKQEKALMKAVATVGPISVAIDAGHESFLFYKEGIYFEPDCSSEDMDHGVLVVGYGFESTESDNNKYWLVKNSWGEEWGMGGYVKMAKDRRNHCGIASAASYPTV

| Compound | IC50 [1] | IC50 (Trypanosoma brucei) | IC50 (Procathepsin L) | IC50 (Cathepsin B) | EC50 (Trypanosoma brucei) |
| --- | --- | --- | --- | --- | --- |
| Cc1ccc(CNc2nc(C#N)nc3c2ncn3Cc2ccccc2)cc1 | > 25 µM | – | 12.9 µM | > 30 µM | 0.56 µM |
| COc1ccc(Cn2cnc3c(NCc4ccc(Cl)cc4)nc(C#N)nc32)cc1 | 23 µM | 0.27 µM | > 30 µM | > 30 µM | – |
| CCCCCCNc1nc(C#N)nc2c1ncn2C1CCCC1 | > 25 µM | 1.5 µM | 28.4 µM | > 30 µM | – |
| CCCCCCNc1nc(C#N)nc2c1ncn2Cc1ccccc1 | > 25 µM | 0.7 µM | > 30 µM | > 30 µM | – |
| CCCCn1cnc2c(NC(C)c3ccccc3)nc(C#N)nc21 (configuration not stated) | > 25 µM | 1.5 µM | 9.4 µM | > 30 µM | – |
| CC(Nc1nc(C#N)nc2c1ncn2C1CCCC1)c1ccccc1 (configuration not stated) | > 25 µM | 3.4 µM | 11.8 µM | > 30 µM | – |
| COc1ccc(CNc2nc(C#N)nc3c2ncn3C2CCCC2)cc1 | 7 µM | 0.8 µM | 4 µM | > 30 µM | – |
| N#Cc1nc(NCc2ccc(F)cc2)c2ncn(CCCCO)c2n1 | 18 µM | 0.8 µM | 6.68 µM | > 30 µM | – |
| N#Cc1nc(NCc2ccccc2)c2ncn(Cc3cccc(C(F)(F)F)c3)c2n1 | 2.8 µM | 0.26 µM | > 30 µM | > 30 µM | – |
| N#Cc1nc(NCc2ccc(Cl)cc2)c2ncn(CCCO)c2n1 | 0.57 µM | 0.31 µM | 0.61 µM | – | – |
| N#Cc1nc(NCc2ccc(Cl)cc2)c2ncn(C3CCCC3)c2n1 | 19 µM | 1.2 µM | 13.5 µM | > 30 µM | – |
| N#Cc1nc(NCc2ccc(Cl)cc2)c2ncn(Cc3ccccc3)c2n1 | > 25 µM | 1.5 µM | > 30 µM | > 30 µM | – |
| N#Cc1nc(NCCc2ccccc2)c2ncn(Cc3cccnc3)c2n1 | 10 µM | 4.4 µM | 17.1 µM | > 30 µM | – |
| CCC(C)CNc1nc(C#N)nc2c1ncn2C1CCCC1 (configuration not stated) | 14 µM | 1.1 µM | 2.38 µM | > 30 µM | – |
| N#Cc1nc(NCc2ccc(Cl)c(Cl)c2)c2ncn(CCCO)c2n1 | 0.27 µM | 0.11 µM | 0.3 µM | – | – |
| COCCCn1cnc2c(NCc3ccc(Cl)c(Cl)c3)nc(C#N)nc21 | 2.5 µM | 0.15 µM | 0.78 µM | > 30 µM | – |
| N#Cc1nc(NCc2ccc(Br)cc2)c2ncn(CCCc3ccccc3)c2n1 | > 25 µM | 0.42 µM | > 30 µM | > 30 µM | – |

| Compound | IC50 [1] | IC50 (Trypanosoma brucei) | IC50 (Procathepsin L) | IC50 (Cathepsin B) | EC50 (Trypanosoma brucei) |
| --- | --- | --- | --- | --- | --- |
| CCCCn1cnc2c(NCc3ccc(Cl)cc3)nc(C#N)nc21 | 10 µM | 0.85 µM | 5.06 µM | > 30 µM | – |
| COc1ccc(CNc2nc(C#N)nc3c2ncn3Cc2ccccc2)cc1 | 4.5 µM | – | 8.05 µM | > 30 µM | 1 µM |
| Cc1ccc(CNc2nc(C#N)nc3c2ncn3CCCO)cc1 | 4.2 µM | – | 1.17 µM | 7.69 µM | 0.9 µM |
| N#Cc1nc(NCc2ccc(Cl)cc2)c2ncn(CCCCO)c2n1 | 4.8 µM | 0.6 µM | 4.15 µM | – | – |
| CCCCCCNc1nc(C#N)nc2c1ncn2CC1CCCCC1 | > 25 µM | 3.6 µM | > 30 µM | > 30 µM | – |
| CC(Nc1nc(C#N)nc2c1ncn2Cc1ccccc1)c1ccccc1 (configuration not stated) | > 25 µM | 1.3 µM | > 30 µM | > 30 µM | – |
| CCCCn1cnc2c(NCc3ccc(OC)cc3)nc(C#N)nc21 | 6 µM | – | 2.28 µM | > 30 µM | 0.39 µM |
| N#Cc1nc(NCc2ccccc2)c2ncn(CCCO)c2n1 | 12 µM | – | 2.27 µM | – | 2.9 µM |
| N#Cc1nc(NCc2ccccc2)c2ncn(Cc3ccccc3)c2n1 | 6 µM | 2 µM | 12.2 µM | > 30 µM | – |
| N#Cc1nc(NCc2ccc(Cl)c(Cl)c2)c2ncn(CCCCCO)c2n1 | 0.93 µM | 0.06 µM | 0.8 µM | > 30 µM | – |
| COCOCCn1cnc2c(NCc3ccc(Cl)c(Cl)c3)nc(C#N)nc21 | 0.8 µM | 0.32 µM | 0.87 µM | > 30 µM | – |
| N#Cc1nc(NCc2ccc(Cl)c(Cl)c2)c2ncn(Cc3ccccc3)c2n1 | 15 µM | – | 14.9 µM | > 30 µM | 0.26 µM |
| N#Cc1nc(NCc2ccccc2)c2ncn(CC3CCCCO3)c2n1 (configuration not stated) | 11 µM | – | 10.8 µM | > 30 µM | 0.24 µM |
| N#Cc1nc(NCc2ccc(Br)cc2)c2ncn(Cc3ccccc3)c2n1 | > 25 µM | 1.1 µM | 28.9 µM | > 30 µM | – |
| N=C(N)c1ccc(/N=N/Nc2ccc(C(=N)N)cc2)cc1 [DIMINAZENE] | – | 0.02 µM | – | > 30 µM | – |
| Cc1ccc(C(=O)Nc2ccc(S(=O)(=O)O)c3cc(S(=O)(=O)O)cc(S(=O)(=O)O)c23)cc1NC(=O)c1cccc(NC(=O)Nc2cccc(C(=O)Nc3cc(C(=O)Nc4ccc(S(=O)(=O)O)c5cc(S(=O)(=O)O)cc(S(=O)(=O)O)c45)ccc3C)c2)c1 [SURAMIN] | – | 0.13 µM | – | > 30 µM | – |

Now from value to molecule:

| IC50 [1] | IC50 (Trypanosoma brucei) | IC50 (Procathepsin L) | IC50 (Cathepsin B) | EC50 (Trypanosoma brucei) | Compound |
| --- | --- | --- | --- | --- | --- |
| 3.3 µM | 0.9 µM | 13.5 µM | > 30 µM | – | N#Cc1nc(NCc2ccc(F)cc2)c2ncn(Cc3ccccc3)c2n1 |
| 8.3 µM | 1.4 µM | 3.3 µM | 23.6 µM | – | N#Cc1nc(NC2CCCCC2)c2ncn(C3CCCCC3)c2n1 |
| 11 µM | 0.27 µM | 3.91 µM | > 30 µM | – | CCCCn1cnc2c(NCc3cccc(C)c3)nc(C#N)nc21 |
| > 25 µM | 2.2 µM | > 30 µM | > 30 µM | – | Cc1cccc(CNc2nc(C#N)nc3c2ncn3CC2CCCCC2)c1 |
| > 25 µM | 2.4 µM | > 30 µM | > 30 µM | – | N#Cc1nc(NCCc2ccccc2)c2ncn(Cc3ccccc3)c2n1 |
| 1.2 µM | 0.45 µM | 0.42 µM | > 30 µM | – | N#Cc1nc(NCc2ccc(Cl)c(Cl)c2)c2ncn(CC(O)CO)c2n1 (configuration not stated) |
| 3.4 µM | 0.22 µM | 0.5 µM | > 30 µM | – | COC(CCn1cnc2c(NCc3ccc(Cl)c(Cl)c3)nc(C#N)nc21)OC |
| 8.4 µM | 0.54 µM | 9.62 µM | > 30 µM | – | CCCCn1cnc2c(NCc3ccc(Br)cc3)nc(C#N)nc21 |
| 4.1 µM | 0.18 µM | 1.82 µM | > 30 µM | – | CCCCn1cnc2c(NCc3ccc(Cl)c(Cl)c3)nc(C#N)nc21 |
| 14 µM | 1.7 µM | 4.38 µM | > 30 µM | – | CCCCn1cnc2c(NCc3ccccc3)nc(C#N)nc21 |
| > 25 µM | 1.1 µM | 10.5 µM | > 30 µM | – | Cc1cccc(CNc2nc(C#N)nc3c2ncn3C2CCCC2)c1 |
| > 25 µM | 0.5 µM | > 30 µM | > 30 µM | – | N#Cc1nc(NCc2ccc(Cl)cc2)c2ncn(Cc3cccnc3)c2n1 |
| > 25 µM | > 10 µM | > 30 µM | > 30 µM | – | N#Cc1nc(NCc2ccc(Cl)cc2)c2ncn(CC3CCCCC3)c2n1 |
| 16 µM | 1.5 µM | 17.1 µM | > 30 µM | – | CCCCn1cnc2c(NCCc3ccccc3)nc(C#N)nc21 |
| 11 µM | – | 26.9 µM | > 30 µM | 0.4 µM | COc1ccc(Cn2cnc3c(NCc4ccccc4)nc(C#N)nc32)cc1 |
| 7.1 µM | 0.7 µM | 6.84 µM | > 30 µM | – | CCCCn1cnc2c(NCc3ccc(F)cc3)nc(C#N)nc21 |
| 2.3 µM | 0.33 µM | 3.79 µM | 17.7 µM | – | N#Cc1nc(NC2CCCCC2)c2ncn(Cc3ccccc3)c2n1 |
| > 25 µM | – | 5.86 µM | > 30 µM | 0.55 µM | CCCCn1cnc2c(NCc3ccc(C)cc3)nc(C#N)nc21 |
| 3.3 µM | 0.48 µM | 10.5 µM | > 30 µM | – | Cc1cccc(CNc2nc(C#N)nc3c2ncn3Cc2ccccc2)c1 |
| > 25 µM | 1.7 µM | 13.4 µM | > 30 µM | – | N#Cc1nc(NCc2ccccc2)c2ncn(C3CCCC3)c2n1 |
| > 25 µM | 0.34 µM | > 30 µM | > 30 µM | – | N#Cc1nc(NCc2ccc(Cl)cc2)c2ncn(Cc3cccc(C(F)(F)F)c3)c2n1 |
| 1.4 µM | 0.6 µM | 0.3 µM | > 30 µM | – | N#Cc1nc(NCc2ccc(Cl)c(Cl)c2)c2ncn(CCO)c2n1 |

Reference: ChEMBL document CHEMBL1140721, “Development of potent purine-derived nitrile inhibitors of the trypanosomal protease TbcatB” (J Med Chem, 2008)
